# ATG4B inh – ATG4B protease inhibitors, primary screen, biochemical, fluorescence, uHTS; 340,000 compounds, 0.51% hits; ATG4B cleavage of LC3-PLA2, NBD-HPC fluorescence, 1 h; Cysteine protease ATG4B (Homo sapiens), Q9Y4P1; inhibition, % at 8.33 µM; AID 504462, 2011; in the data active = inhibition above about 40%
# Arr AP2 block – inhibitors of beta-arrestin/AP2 binding, primary screen, biochemical, GPCR trafficking, flow cytometry; inhibition, % at 10 µM; beta-arrestin 1 C-terminal peptide binding to AP2 beta2-adaptin appendage (human); 340,000 compounds, 0.31% hits; FITC-arrestin peptide / GST-AP2 beads; AP2 beta2 appendage carries R879A mutation; AID 504490, 2011;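 active = inhibition above a set limit, near 3 SD of compounds lacking own fluorescence, cut at about 54% in these data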;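 note: plate controls were DMSO wells for no effect and 5 µM unlabelled arrestin peptide for full effect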
#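 test system = AP2 appendage R879A on GSH beads | buffer or medium = PBS plus Tween 20 (0.05%) and BSA (0.1%) | incubation = 12 min plus 1 h, RT | detection = bead flow cytometry, FITC channel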
# Granule exo inh – LAMP-1 surface exposure blockers, TALL-104 cells – cell-based, flow cytometry, MLPCN library, primary screen | AID 651702, 2012 | inhibition, % at 10 µM | 360,000 compounds, 0.66% hits | TALL-104 LAMP-1 surface exposure; cells stimulated with thapsigargin and PMA;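 active = inhibition above about 55%, limit read from the data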
# Myeloid diff 2 – induction of myeloid progenitor differentiation, primary screen, cell-based, flow cytometry, MLPCN library | AID 624256, 2012 | calls only at 10 µM | 360,000 compounds, 1% hits | ER-HoxA9 myeloid progenitors, lysozyme-GFP differentiation;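 active = normalized GFP-positive differentiation at or above the plate's own cutoff, the solvent-only control mean plus 3 SD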;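 note: cells exposed to compound for four days before flow analysis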
# ABCB6 inh 2 – ABCB6 transporter inhibitors, primary screen, K562-ABCB6 cells, flow cytometry, MLPCN library | ATP-binding cassette sub-family B member 6 (Homo sapiens), Q9NP58 | K562-ABCB6 porphyrin accumulation, 1 h; active compounds read low | fluorescence ratio to DMSO, % at 10 µM | 360,000 compounds, 0.19% hits;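 active = fluorescence ratio to DMSO below 75%, the collection mean minus 3 SD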;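 note: signal is porphyrin accumulated inside mitochondria; 100% equals median channel fluorescence of DMSO control wells; lower ratio means ABCB6 inhibition with less porphyrin fluorescence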
# CendR NRP1 mod – modulators of CendR peptide binding to NRP-1, primary screen, biochemical, fluorescence polarization, uHTS; 360,000 compounds, 0.85% hits; FAM-RPARPAR peptide binding to NRP-1; inhibition, % at 25 µM;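 active = inhibition or corrected inhibition above about 18%, plus a signal ratio from 0.5 to 1.5, limit read from the data, passing the limit was not always enough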
# Target sequence (O14786 whole entry, looked up): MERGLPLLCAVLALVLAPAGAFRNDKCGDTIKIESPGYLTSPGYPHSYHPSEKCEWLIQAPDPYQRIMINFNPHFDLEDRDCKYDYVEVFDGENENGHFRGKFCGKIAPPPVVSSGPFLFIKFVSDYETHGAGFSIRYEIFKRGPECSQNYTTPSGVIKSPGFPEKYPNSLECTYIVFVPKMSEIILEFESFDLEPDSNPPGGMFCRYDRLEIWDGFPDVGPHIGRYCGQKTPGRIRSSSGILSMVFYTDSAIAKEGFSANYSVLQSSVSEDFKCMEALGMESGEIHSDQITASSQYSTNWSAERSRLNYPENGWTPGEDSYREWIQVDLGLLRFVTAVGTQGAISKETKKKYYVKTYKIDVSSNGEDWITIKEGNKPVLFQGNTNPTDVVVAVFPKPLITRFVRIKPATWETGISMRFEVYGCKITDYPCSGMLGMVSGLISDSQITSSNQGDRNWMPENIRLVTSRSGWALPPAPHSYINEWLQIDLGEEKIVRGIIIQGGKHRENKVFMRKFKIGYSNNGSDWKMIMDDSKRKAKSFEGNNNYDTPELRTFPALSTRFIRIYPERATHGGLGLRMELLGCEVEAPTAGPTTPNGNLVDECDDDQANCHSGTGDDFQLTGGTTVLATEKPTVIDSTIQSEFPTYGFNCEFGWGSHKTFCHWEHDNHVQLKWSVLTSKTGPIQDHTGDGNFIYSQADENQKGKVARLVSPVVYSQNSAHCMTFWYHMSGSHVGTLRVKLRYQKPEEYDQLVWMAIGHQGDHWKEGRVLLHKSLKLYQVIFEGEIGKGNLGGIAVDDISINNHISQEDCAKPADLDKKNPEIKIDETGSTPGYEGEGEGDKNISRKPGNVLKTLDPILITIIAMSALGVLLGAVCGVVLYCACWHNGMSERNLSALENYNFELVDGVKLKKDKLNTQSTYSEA
# ABCB6 blocker 1 – ABCB6 transporter inhibitors, confirmation, K562-ABCB6 cells, flow cytometry, cherry pick 1 | shares compounds with ABCB6 inh 2 | K562-ABCB6 porphyrin accumulation, 1 h; active compounds read low | ratio response (% of DMSO), % at 10 µM | 700 tested, under 10 active | AID 602430, 2012;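 active = repeat-averaged ratio response below 75% of DMSO, the collection mean minus 3 SD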;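 note: median porphyrin fluorescence at 575 nm with 488 nm excitation from mitochondria; lower ratio means less porphyrin signal so ABCB6 inhibition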
# * = called active by the depositor; i = inactive; ? = inconclusive; nt = no result shown. Hits are enriched below; roughly 3.3% of the tested compounds scored in any of these assays.
SMILES,ATG4B inh,Arr AP2 block,Granule exo inh,Myeloid diff 2,ABCB6 inh 2,CendR NRP1 mod,ABCB6 blocker 1
O=C(C1CCN(S(=O)(=O)c2c(Cl)cccc2Cl)CC1)N1CCCCCCC1,6,6,-6,i,72*,8,99
COC(=O)c1ccc(NC(=O)COc2ccc(S(=O)(=O)N3CCCCC3)cc2)cc1,-8,10,1,i,70*,4,97
Cc1cccc(C(C)C)c1NC(=O)COC(=O)CCC(=O)N(CC(C)C)c1c(N)n(CC(C)C)c(=O)[nH]c1=O,nt,nt,-6,i,97,-12,99
CN(C)S(=O)(=O)c1cccc(NC(=O)COC(=O)CCSc2ccc(Cl)cc2)c1,-22,4,1,i,71*,-7,101
O=C(CN1C(=O)c2cccc3cccc1c23)N1CCN(c2ccc(F)cc2)CC1,-20,3,-4,i,60*,-7,104
CCOP(=O)(c1ccccc1)C(O)c1ccccc1 (centres undefined),1,1,5,i,102,-6,nt
CC(=O)c1cccc(NC(=O)CN2C(=O)NC3(CCCCCCC3)C2=O)c1,0,2,1,i,61*,-20,99
COc1ccc(NC(=O)CN2CCCCCC2)cc1OC,-2,-8,4,i,73*,1,100
O=C(Nc1ccc(-n2nncc2-c2ccco2)cc1)c1cccc(F)c1,3,-3,2,i,58*,-12,99
CC1(C(=O)NS(=O)(=O)c2ccccc2C(F)(F)F)CCN1C(=O)C1CCCCC1 (centres undefined),nt,nt,10,i,62*,-12,100
CCCc1ccc(S(=O)(=O)NCc2nnc(SC)n2C)cc1,1,2,-11,i,63*,3,97
COc1cccc(OCCNC(=O)CSc2ccc(C(F)(F)F)cc2[N+](=O)[O-])c1,-2,6,2,i,104,-5,nt
COc1ccc(OC)c(CCNC(=O)c2ccccc2NC(=O)C2=C(C)OCCS2)c1,12,-2,-1,i,91,1,nt
CCCCCC(O)(c1ccccc1)C(CN1CCOCC1)c1ccccc1 (centres undefined),-9,-12,6,i,72*,5,100
OCCOCCn1c(CCNc2nc(-c3ccc(F)cc3)cs2)nc2cc(C(F)(F)F)ccc21,-8,2,4,i,73*,12,100
CCCCn1ccnc1C(=O)c1cccc(S(=O)(=O)N2CC(C)CC(C)C2)c1 (centres undefined),1,12,-2,i,74*,-9,97
COc1cc(CN2C[C@@H](CO)O[C@@H](n3cnc4c(N(C)C)ncnc43)C2)cc(OC)c1OC,nt,nt,-6,i,95,-4,nt
COc1ccc(-c2nc3cc(C)c(Br)c(C)n3c2Cc2ccccc2C(F)(F)F)cc1OC,nt,nt,-8,i,98,-16,nt
CCOC(=O)C1C(c2ccccc2O)NC(=O)NC1(O)C(F)(F)F (centres undefined),-11,-2,-2,i,97,3,nt
CC1(C(=O)NS(=O)(=O)c2ccccc2)CCN1C(=O)CCc1ccc(Cl)cc1Cl (centres undefined),nt,nt,3,i,96,2,98
CCn1c(SCC(=O)N/N=C/c2ccc(C)o2)nnc1-c1ccc(C)cc1,-5,-5,-2,i,107,0,nt
O=C(c1ccc(Cl)c(S(=O)(=O)N2CCCCC2)c1)N1CCN(c2ccccc2)CC1,1,-10,13,i,94,-4,nt
Cc1ccc(-c2nnc(N)s2)cc1,1,-5,7,i,69*,-1,103
CC(C)(C)c1ccc(CC(=O)N2CCC2(C)C(=O)NS(=O)(=O)c2ccccc2Cl)cc1 (centres undefined),nt,nt,2,i,99,-5,98
CCOC(=O)c1ccccc1NC(=O)CSc1nnc(Cc2cccn2C)n1-c1ccc(F)cc1,15,5,8,i,65*,9,100
SMILES,ATG4B inh,Arr AP2 block,Granule exo inh,Myeloid diff 2,ABCB6 inh 2,CendR NRP1 mod,ABCB6 blocker 1
Cc1cnc(NC(=O)CCCNC(=O)c2ccc(Cl)cc2)s1,-4,44,2,i,98,-5,nt
Cc1ccc(Cl)cc1N1CCN(Cc2nc3c(c(=O)[nH]c(=O)n3C)n2Cc2ccccc2F)CC1,-1,-3,2,i,94,-8,nt
CC(C)(C)c1ccc2c(c1)C(c1ccc3c(c1)OCO3)CC(=O)O2 (centres undefined),6,3,-2,i,101,-2,nt
CCn1c(SCC(=O)c2ccccc2)nnc1-c1cccnc1,-3,-7,3,i,71*,-5,101
COc1ccc(CN(C)C(=O)COC(=O)c2cnc(Cl)c(Cl)c2)cc1,12,3,1,i,94,8,nt
COc1cccc(OCC(O)CN2CCC(CN3C(=O)c4cccc5cccc(c45)C3=O)CC2)c1 (centres undefined),-22,23,23,?,101,8,nt
Fc1ccccc1OCCCN1CCOCC1,-6,2,-2,i,74*,-2,99
O=C(OCC(=O)N1CCN(c2ccccc2)CC1)c1ccc2ccccc2n1,-7,17,0,i,74*,8,99
COc1cccc(Nc2nc(C(C)N)cs2)n1 (centres undefined),nt,nt,5,i,103,-2,nt
O=C1N/C(=C/c2cccs2)C(=O)N1Cc1ccccc1F,13,20,-2,i,103,1,nt
CC(C)N(Cc1ccccc1)CC(O)COc1ccc(S(=O)(=O)N2CCOCC2)cc1Cl (centres undefined),-7,-6,2,i,97,7,nt
CC1(C(=O)O)CCCN(C(=O)C2(c3ccc(Cl)cc3)CCCC2)C1 (centres undefined),nt,nt,0,i,101,5,nt
N#CCCSCc1ccc(C(=O)O)o1,12,32,1,i,68*,4,99
Cc1c(C(=O)N(Cc2ccccc2)Cc2cccs2)cnn1-c1ccc(Cl)cc1,5,1,2,i,14*,4,100
Cc1ccc(NC(=O)CC2SCCNC2=O)cc1Cl (centres undefined),-7,3,0,i,67*,-8,100
CCOc1cc(CNc2ncnc3nc[nH]c23)ccc1OC,10,6,-5,i,73*,-12,100

# Bioassay records as filed in PubChem.
